Laboratory results reported in ChEMBL document CHEMBL4138315, “Synthesis and Evaluation of a Novel Bivalent Selective Antagonist for the Mu-Delta Opioid Receptor Heterodimer that Reduces Morphine Withdrawal in Mice” (J Med Chem, 2018).
Active and inactive are the calls of the source.

Legend:
[1] = target: T1, Mu-type opioid receptor (Homo sapiens, UniProt P35372); experiment: Displacement of [3H]-diprenorphine from human MOR expressed in CHO cell membranes after 80 mins by scintillation counting analysis; details: cho
T1 sequence (P35372 whole entry): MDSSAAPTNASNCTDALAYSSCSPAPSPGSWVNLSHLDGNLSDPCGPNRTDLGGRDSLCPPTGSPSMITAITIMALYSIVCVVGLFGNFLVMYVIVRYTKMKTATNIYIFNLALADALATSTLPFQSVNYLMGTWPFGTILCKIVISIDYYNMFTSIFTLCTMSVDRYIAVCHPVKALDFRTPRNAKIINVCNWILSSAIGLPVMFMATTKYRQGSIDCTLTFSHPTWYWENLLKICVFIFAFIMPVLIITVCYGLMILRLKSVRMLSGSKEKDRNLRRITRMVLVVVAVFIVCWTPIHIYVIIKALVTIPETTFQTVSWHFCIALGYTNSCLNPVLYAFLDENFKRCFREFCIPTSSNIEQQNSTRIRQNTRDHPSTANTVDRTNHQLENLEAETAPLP
Procedure, shortened: (§1)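 Competition binding on MOR-, DOR- or MDOR-CHO membranes used a fixed 3H-diprenorphine level against competitor concentration curves; 30°C, 80 min, GF/B filtration, scintillation counting. Nonspecific binding defined with 500 nM each DMT-Tic-Ala-OH and CTAP. Ki was derived from IC50 and the 3H-diprenorphine KD in each line; MDOR data fitted with a 2-site model. N = 3-4, mean ± SEM.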

[2] = target: T2, Opioid receptors; mu & delta (Homo sapiens, UniProt P41143+P35372); experiment: Displacement of [3H]-diprenorphine from human mu-delta opioid receptor expressed in CHO cell membranes after 80 mins by scintillation counting analysis; procedure, shortened: as §1
T2 sequence (P35372 whole entry, looked up): as the sequence (P35372 whole entry) above
T2 sequence (P41143 whole entry, looked up): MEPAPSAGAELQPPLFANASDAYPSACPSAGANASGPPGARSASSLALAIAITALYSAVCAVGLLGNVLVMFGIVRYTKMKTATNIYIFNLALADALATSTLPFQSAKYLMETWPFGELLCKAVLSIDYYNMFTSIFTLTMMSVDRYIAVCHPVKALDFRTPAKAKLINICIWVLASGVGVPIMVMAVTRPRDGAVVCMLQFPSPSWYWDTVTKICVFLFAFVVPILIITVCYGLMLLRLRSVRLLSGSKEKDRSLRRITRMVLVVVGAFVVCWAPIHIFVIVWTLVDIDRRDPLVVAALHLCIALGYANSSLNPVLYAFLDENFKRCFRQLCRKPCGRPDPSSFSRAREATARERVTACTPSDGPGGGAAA

[3] = test system: Mus musculus; experiment: Antinociceptive activity in CD1 mouse assessed as reduction in DAMGO-induced nociception up to10 nmol, icv pretreated for 5 mins followed by DAMGO injection measured up to 2 hrs by tail flick assay; format: functional, organism-based
[4] = target: T2, Opioid receptors; mu & delta; experiment: (§2) Antagonist activity at human mu-delta opioid receptor heterodimer expressed in CHO cell membranes assessed as inhibition of CYM51010-induced [35S]-GTPgammaS binding at high site fraction preincubated for 5 mins followed by CYM51010 and [35S]-GTPgammaS addition measured after 80 mins; format: functional
Procedure, shortened: (§3)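 Membranes from CHO cells stably expressing human opioid receptor (N-terminal tagged) were preincubated 5 min with antagonist concentration curves, then given 1 µM CYM51010 and 0.1 nM 35S-GTPγS; 30°C, 80 min, GF/B filtration, scintillation counting. Normalized to CYM51010 alone (100%) and vehicle (0%). Fits: 1-site for MOR/DOR (IC50), 2-site for MDOR (IC50HIGH). N = 3-4, duplicate, mean ± SEM.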

[5] = species: Mus musculus; experiment: Antinociceptive activity in CD1 mouse assessed as reduction in SNC80-induced nociception at 10 nmol pretreated for 5 mins followed by SNC80 injection measured up to 2 hrs by tail flick assay; format: functional, organism-based
Procedure, shortened: (§4)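 Male CD-1 mice received 10 nmol icv (vehicle 2% DMSO/10% Tween80/88% water), 5 min before sc agonist. SNC80 was 10 mg/kg in 20% DMSO/10% Tween80/70% saline; morphine was given in saline. 52°C tail flick, 10 s cutoff, recorded over a 2 h time course; experimenter blinded.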

[6] = target: T2, Opioid receptors; mu & delta; experiment: Displacement of [3H]-diprenorphine from human mu-delta opioid receptor heterodimer expressed in CHO cell membranes at high site fraction after 80 mins by scintillation counting analysis relative to control
[7] = species: Mus musculus; experiment: Antinociceptive activity in CD1 mouse assessed as reduction in morphine-induced nociception at 10 nmol pretreated for 5 mins followed by morphine injection measured up to 2 hrs by tail flick assay; format: functional, organism-based; procedure, shortened: as §4
[8] = target: T2, Opioid receptors; mu & delta; experiment: Antagonist activity at human mu-delta opioid receptor heterodimer expressed in CHO cell membranes assessed as inhibition of DAMGO-induced [35S]-GTPgammaS binding preincubated for 5 mins followed by DAMGO and [35S]-GTPgammaS addition measured after 80 mins; format: functional
Procedure, shortened: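 MDOR-CHO membranes were preincubated 5 min with antagonist concentration curve, then 1 µM DAMGO and 0.1 nM 35S-GTPγS were added. Incubated 30°C, 80 min; filter harvest, scintillation counting. Normalized to agonist alone and vehicle. N = 3 independent experiments in duplicate.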

[9] = test system: Mus musculus; experiment: Reduction in morphine dependence expression in chronic morphine dependence ICR mouse model assessed as inhibition of naloxone-precipitated GI effects of withdrawal at 1 nmol, […] administered 5 mins prior to naloxone injection measured up to 20 mins; format: functional, organism-based
[10] = test system: Mus musculus; experiment: Reduction in morphine dependence expression in chronic morphine dependence ICR mouse model assessed as inhibition of naloxone-precipitated jumping behavior at 1 nmol, icv administered 5 mins prior to naloxone injection measured up to 20 mins relative to control; format: functional; parameters: scale not given: the % may be the effect or the level left
Procedure, shortened: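 Chronic dependence: morphine sc twice daily at 10, 20 and 35 mg/kg on days 1-3, single 35 mg/kg on morning of day 4. Naloxone 30 mg/kg ip 4 h later. 1 nmol icv or vehicle 5 min before naloxone. Jumps counted over 20 min in plexiglass cylinders, then urine and feces weighed.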

[11] = target: Delta-type opioid receptor (Homo sapiens, UniProt P41143); experiment: Displacement of [3H]-diprenorphine from human DOR expressed in CHO cell membranes after 80 mins by scintillation counting analysis; details: cho; procedure, shortened: as §1
Delta-type opioid receptor, sequence (P41143 whole entry): as the sequence (P41143 whole entry, looked up) above

[12] = species: Homo sapiens; experiment: Selectivity ratio of KiH for human mu-delta opioid receptor heterodimer expressed in CHO cell membranes to Ki for human DOR expressed in CHO cell membranes; format: cell-based
[13] = test system: Mus musculus; experiment: Reduction in morphine dependence expression in acute morphine dependence ICR mouse model assessed as reduction in GI output at 1 nmol, icv up to 20 mins; format: functional, organism-based
Procedure, shortened: (§5)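 Acute dependence: morphine 100 mg/kg sc, then naloxone 10 mg/kg ip 4 h later. 1 nmol icv or vehicle given 5 min before naloxone; one control arm had no naloxone. Mice observed 20 min in plexiglass cylinders; jumps counted, then urine and feces weighed.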

[14] = test system: Mus musculus; experiment: Antinociceptive activity in icv dosed CD1 mouse assessed as reduction in Deltorphin-2-induced nociception pretreated for 5 mins followed by Deltorphin-2 injection measured up to 2 hrs by tail flick assay; format: functional
[15] = test system: Mus musculus; experiment: Reduction in morphine dependence expression in acute morphine dependence ICR mouse model assessed as reduction in jumping behavior at 1 nmol, icv up to 20 mins; format: functional, organism-based; procedure, shortened: as §5
[16] = test system: Mus musculus; experiment: Effect on tail flick response in CD1 mouse up to 10 nmol, icv measured up to 2 hrs; format: ADME, organism-based; details: in vivo, icv_or_intrathecal
Procedure, shortened: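 Naïve male CD-1 mice were given a dose range up to 10 nmol icv, 5 min before icv vehicle in place of agonist. Tail flick latency in 52°C water (10 s cutoff) recorded over 2 h, baseline first; experimenter blinded.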

[17] = target: T2, Opioid receptors; mu & delta; experiment: as §2, with “80 mins relative to control” for “80 mins”; format: functional
Procedure, shortened: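 35S-GTPγS coupling in MDOR-CHO membranes: 5 min antagonist pre-incubation, then 1 µM CYM51010 plus 0.1 nM 35S-GTPγS, 30°C for 80 min, filtration and scintillation read. A 3-variable 2-site antagonist fit gave FHIGH, the fraction of the high-potency site. N = 3-4 independent experiments.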

[18] = target: T1, Mu-type opioid receptor; experiment: Antagonist activity at human MOR expressed in CHO cell membranes assessed as inhibition of CYM51010-induced [35S]-GTPgammaS binding preincubated for 5 mins followed by CYM51010 and [35S]-GTPgammaS addition measured after 80 mins; format: functional; details: cho; procedure, shortened: as §3
[19] = test system: Mus musculus; experiment: Reduction in morphine dependence expression in acute morphine dependence ICR mouse model assessed as inhibition of naloxone-precipitated GI effects of withdrawal at 1 nmol, […] administered 5 mins prior to naloxone injection measured up to 20 mins; format: functional, organism-based
[20] = test system: Mus musculus; experiment: Antinociceptive activity in CD1 mouse assessed as reduction in DSLET-induced nociception up to 10 nmol, icv pretreated for 5 mins followed by DSLET injection measured up to 2 hrs by tail flick assay; format: functional, organism-based

In the case of `N[C@@H](Cc1ccc(O)cc1)C(=O)N1Cc2ccccc2C[C@@H]1C(=O)NCC(=O)NCCCCC(=O)N[C@H](CCCCNC(=O)CCCCNC(=O)CNC(=O)[C@@H](Cc1cccc2ccccc12)NC(=O)[C@H](Cc1ccccc1)NC(=O)[C@@H]1CCCN1C(=O)[C@@H](N)Cc1ccc(O)cc1)C(=O)O`, the Ki [1] is reported as over 1 µM, the KiH [2] is reported as 0.63 nM and the Activity [3] is reported as “inactive”. The IC50H [4] was 0.00085 µM, the IC50L [4] was over 1 µM and the Activity [5] was “inactive”. For the same molecule, the Imax [6] was 11%, the Activity [7] was “Active” and the IC50 [8] was 0.153 µM. The Activity [9] was “Active”, the Activity [10] was 85.2% and the Ki [11] was 0.084 µM. For the same molecule, the Ratio Ki [12] was 133, the Activity [13] was “Active” and the A50 [14] was 7.77 nmol. The Activity [14] was “Dose-dependent effect”, the Activity [15] was “inactive” and the Activity [16] was “Non-Toxic”. For the same molecule, the Imax [17] was 39%, the IC50 [18] was over 1 µM and the Activity [19] was “inactive”. For the same molecule, the Activity [20] was “inactive”.
